Results published in article PMC2695661 (The Journal of Endocrinology, 2009).
“Also recorded” adds a separate entry of the source. Square brackets hold non-standard residues; d marks the D form. Peptide text beside a SMILES is read from it. pGlu = O=C1CC[C@@H](C(=O)O)N1

Legend:
cGnRH-R-III [1] = molecular target: T1, cGnRH-R-III (Gallus gallus, UniProt Q5EFE0); experiment: Inositol phosphate assay, cGnRH-R-III transfected COS-7 cells; format: cell-based, chicken
T1 sequence (Q5EFE0 1-419): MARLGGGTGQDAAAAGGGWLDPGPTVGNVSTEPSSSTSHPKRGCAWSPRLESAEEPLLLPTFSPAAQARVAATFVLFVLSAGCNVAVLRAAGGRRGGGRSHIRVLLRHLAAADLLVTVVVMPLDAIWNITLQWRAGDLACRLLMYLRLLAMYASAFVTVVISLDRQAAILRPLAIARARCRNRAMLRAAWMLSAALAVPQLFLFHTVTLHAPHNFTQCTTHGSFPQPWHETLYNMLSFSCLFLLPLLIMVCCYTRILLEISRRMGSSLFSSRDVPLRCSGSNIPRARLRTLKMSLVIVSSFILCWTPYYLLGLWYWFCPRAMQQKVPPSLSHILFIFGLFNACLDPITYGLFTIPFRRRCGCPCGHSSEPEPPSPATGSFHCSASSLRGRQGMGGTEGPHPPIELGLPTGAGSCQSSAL
Method in brief: (§1)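 COS-7 cells were electroporated with a chicken type I or type III GnRH receptor expression construct and grown in DMEM with 10% FCS, 4 mM L-glutamine and penicillin/streptomycin at 37 °C, 5% CO2. After 24 h, cells were labelled 24 h with [3H]-myo-inositol in inositol-free DMEM. They were then washed in 25 mM HEPES-DMEM with 10 mM LiCl and stimulated 1 h at 37 °C with analogue. Antagonist mode included 1 nM GnRH-II. Reactions were stopped with 10 mM formic acid. Total inositol phosphates were eluted from Dowex with 1 M ammonium formate/0.1 M formic acid. Assays were run in triplicate and fitted by non-linear regression.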

cGnRH-R-I [2] = molecular target: T2, cGnRH-R-I (Gallus gallus, UniProt Q9DDC9); experiment: Inositol phosphate assay, cGnRH-R-I transfected COS-7 cells; format: cell-based, chicken
T2 sequence (Q9DDC9 1-375): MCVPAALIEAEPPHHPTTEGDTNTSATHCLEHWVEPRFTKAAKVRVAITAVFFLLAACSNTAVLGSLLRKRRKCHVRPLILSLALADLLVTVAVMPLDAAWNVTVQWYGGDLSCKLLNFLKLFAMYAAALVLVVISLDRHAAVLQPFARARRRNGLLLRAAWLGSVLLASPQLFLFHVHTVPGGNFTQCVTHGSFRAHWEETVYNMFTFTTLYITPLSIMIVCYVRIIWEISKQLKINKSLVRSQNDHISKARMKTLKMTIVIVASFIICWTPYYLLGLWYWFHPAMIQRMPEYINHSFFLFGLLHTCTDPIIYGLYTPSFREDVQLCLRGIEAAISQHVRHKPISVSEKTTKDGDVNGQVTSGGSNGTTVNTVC
Method in brief: as §1

cGnRH-R-I [3] = molecular target: T2, cGnRH-R-I; experiment: Whole cell radioligand binding assay, cGnRH-R-I transfected COS-7 cells; parameters: species or system chicken
cGnRH-R-III [4] = molecular target: T1, cGnRH-R-III; experiment: Whole cell radioligand binding assay, cGnRH-R-III transfected COS-7 cells; parameters: species or system chicken

Compound: CC(C)C[C@H](NC(=O)[C@H](Cc1c[nH]c2ccccc12)NC(=O)CNC(=O)[C@H](Cc1ccc(O)cc1)NC(=O)[C@H](CO)NC(=O)[C@H](Cc1c[nH]c2ccccc12)NC(=O)[C@H](Cc1c[nH]cn1)NC(=O)[C@@H]1CCC(=O)N1)C(=O)N1CCC[C@H]1C(=O)NCC(N)=O [sGnRH-III] ([pGlu]HWSYGWLPG-NH2)
- EC50 (cGnRH-R-III [1]): 21 nM
- EC50 (cGnRH-R-I [2]): 10.3 nM

Compound: GnRH-II ([pGlu]HWSHGWYPG-NH2; ends and bridges not checked; UniProt O43555 24-33, looked up)
- inositol phosphate accumulation, GnRH-II relative to cGnRH-I (cGnRH-R-III [1]; cGnRH-R-III transfected cells): six times more effective
- inositol phosphate production potency, GnRH-II relative to cGnRH-I (cGnRH-R-I [2]; cGnRH-R-I): four times more potent; also recorded: four times more potently
- fold higher affinity for GnRH-II than for cGnRH-I (cGnRH-R-I [3]): 21 fold
- fold higher affinity for GnRH-II than for sGnRH-III (cGnRH-R-I [3]): 16 fold
- fold higher affinity for GnRH-II than for cGnRH-I (cGnRH-R-III [4]): 35 fold
- fold higher affinity for GnRH-II than for sGnRH-III (cGnRH-R-III [4]): 16 fold
